Source: ChEMBL document CHEMBL4145497, “Discovery of 2-aminothiazolyl berberine derivatives as effectively antibacterial agents toward clinically drug-resistant Gram-negative Acinetobacter baumanii” (Eur J Med Chem, 2018)
Converted amounts (≈) assume the structure as drawn. The source made the active and inactive calls. The calls are words filed in the database; no cut-off is given here.

What was measured:
Pseudomonas aeruginosa [1] = assay: Antibacterial activity against Pseudomonas aeruginosa ATCC 27853 after 18 to 24 hrs by CLSI two fold serial dilution method; format: functional
Saccharomyces cerevisiae = assay: Antifungal activity against Saccharomyces cerevisiae ATCC 9763 by CLSI two fold serial dilution method; format: functional
Acinetobacter baumannii [2] = assay: Induction of membrane permeabilization in drug-resistant Acinetobacter baumannii at 0.024 umol/ml incubated for 1 hr measured up to 120 mins by propidium iodide staining-based fluorescence spectra analysis; format: functional, organism-based
[3] = Aqueous solubility of the compound in phosphate buffer at pH 7.4 after 3 hrs by UV detection assay; format: physicochemical
Outline: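 Water solubility measured at physiological pH, with berberine as the control.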

Pichia norvegensis = assay: Antifungal activity against Candida mycoderma ATCC 96918 by CLSI two fold serial dilution method; format: functional
Staphylococcus aureus [4] = assay: Antibacterial activity against Staphylococcus aureus ATCC 25923 after 18 to 24 hrs by CLSI two fold serial dilution method; format: functional
Acinetobacter baumannii [5] = assay: Antibacterial activity against drug-resistant Acinetobacter baumannii at 0.7 ug/ml measured 12 hrs post 10 serial passages; format: functional, organism-based
Micrococcus luteus = assay: Antibacterial activity against Micrococcus luteus ATCC 4698 after 18 to 24 hrs by CLSI two fold serial dilution method; format: functional
Bacillus subtilis = assay: Antibacterial activity against Bacillus subtilis ATCC 21216 after 18 to 24 hrs by CLSI two fold serial dilution method; format: functional
Candida parapsilosis = assay: Antifungal activity against Candida parapsilosis ATCC 22019 by CLSI two fold serial dilution method; format: functional; details: Lodderomyces parapsilosis
Acinetobacter baumannii [6] = assay: Bactericidal activity against drug-resistant Acinetobacter baumannii assessed as reduction in number of viable bacterial load at 8 nmol/ml with in 2 hrs by time kill assay; format: functional
Cyberlindnera jadinii = assay: Antifungal activity against Candida utilis ATCC 9950 by CLSI two fold serial dilution method; format: functional; details: Williopsis jadinii
Aspergillus flavus [7] = assay: Antifungal activity against Aspergillus flavus ATCC 204304 by CLSI two fold serial dilution method; format: functional
Candida albicans = assay: Antifungal activity against Candida albicans ATCC 76615 by CLSI two fold serial dilution method; format: functional
[8] = Cytotoxicity against human LO2 cells assessed as cell viability at 1.5625 to 100 ug/ml after 48 hrs by MTT assay relative to control; format: cell-based, L02; details: read-out: Activity
Outline: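 Human hepatocyte LO2 cells exposed to compound across a concentration range for 48 h; viability read by colorimetric MTT assay; standard deviation from three independent experiments.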

Escherichia coli [9] = assay: Antibacterial activity against Escherichia coli DH52 after 18 to 24 hrs by CLSI two fold serial dilution method; format: functional
Staphylococcus aureus [10] = assay: Ratio of MIC for methicillin-resistant Staphylococcus aureus N315 in absence of norfloxacin to MIC for methicillin-resistant Staphylococcus aureus N315 in presence of norfloxacin; format: functional
Klebsiella pneumoniae [11] = assay: Potentiation of norfloxacin-mediated antibacterial activity against drug-resistant Klebsiella pneumoniae assessed as norfloxacin MIC after 18 to 24 hrs by two fold dilution checkerboard method (reference value: 0.8 umol/ml); format: functional
Enterococcus faecalis [12] = assay: Antibacterial activity against drug-resistant Enterococcus faecalis after 18 to 24 hrs in presence of norfloxacin by two fold dilution checkerboard method; format: functional
Escherichia coli [13] = assay: Potentiation of norfloxacin-mediated antibacterial activity against drug-resistant Escherichia coli assessed as norfloxacin MIC after 18 to 24 hrs by two fold dilution checkerboard method (reference value: 1.6 umol/ml); format: functional
Klebsiella pneumoniae [14] = assay: Synergistic antibacterial activity against drug-resistant Klebsiella pneumoniae assessed as FIC index in presence of norfloxacin by two fold dilution checkerboard method; format: functional
Enterococcus faecalis [15] = assay: Additive antibacterial activity against drug-resistant Enterococcus faecalis assessed as FIC index in presence of norfloxacin by two fold dilution checkerboard method; format: functional
Escherichia coli [16] = assay: Antibacterial activity against drug-resistant Escherichia coli after 18 to 24 hrs in presence of norfloxacin by two fold dilution checkerboard method; format: functional
Staphylococcus aureus [17] = assay: Antibacterial activity against methicillin-resistant Staphylococcus aureus N315 after 18 to 24 hrs in presence of norfloxacin by two fold dilution checkerboard method; format: functional
Acinetobacter baumannii [18] = assay: Antibacterial activity against drug-resistant Acinetobacter baumannii after 18 to 24 hrs in presence of norfloxacin by two fold dilution checkerboard method; format: functional
Acinetobacter baumannii [19] = assay: Synergistic antibacterial activity against drug-resistant Acinetobacter baumannii assessed as FIC index in presence of norfloxacin by two fold dilution checkerboard method; format: functional
Pseudomonas aeruginosa [20] = assay: Potentiation of norfloxacin-mediated antibacterial activity against drug-resistant Pseudomonas aeruginosa assessed as norfloxacin MIC after 18 to 24 hrs by two fold dilution checkerboard method (reference value: 1.6 umol/ml); format: functional
DNA [21] = assay: Induction of drug-resistant Acinetobacter baumanii DNA cleavage at 50 uM after 6 hrs by ethidium bromide staining based agarose gel electrophoresis method; format: nucleic-acid assay; details: Acinetobacter baumannii
Outline: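 Spin-column-isolated genomic DNA from drug-resistant A. baumanii (1.31×10^-6 mol/L) was incubated with compound (50 μM) in 50 mM Tris-HCl/50 mM NaCl, pH 7.4, at 37 °C for 6 h. Agarose gel electrophoresis was run against DNA-alone and DNA-plus-buffer lanes.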

Acinetobacter baumannii [22] = assay: Potentiation of norfloxacin-mediated antibacterial activity against drug-resistant Acinetobacter baumannii assessed as norfloxacin MIC after 18 to 24 hrs by two fold dilution checkerboard method (reference value: 0.8 umol/ml); format: functional
Staphylococcus aureus [23] = assay: Potentiation of norfloxacin-mediated antibacterial activity against methicillin-resistant Staphylococcus aureus N315 after 18 to 24 hrs by two fold dilution checkerboard method relative to control; format: functional
Enterococcus faecalis [24] = assay: Potentiation of norfloxacin-mediated antibacterial activity against drug-resistant Enterococcus faecalis assessed as norfloxacin MIC after 18 to 24 hrs by two fold dilution checkerboard method (reference value: 0.8 umol/ml); format: functional
Staphylococcus aureus [25] = assay: Antibacterial activity against methicillin-resistant Staphylococcus aureus N315 after 18 to 24 hrs by CLSI two fold serial dilution method; format: functional
Klebsiella pneumoniae [26] = assay: Antibacterial activity against drug-resistant Klebsiella pneumoniae after 18 to 24 hrs in presence of norfloxacin by two fold dilution checkerboard method; format: functional
DNA [27] = assay: Inhibition of neutral red binding to drug-resistant Acinetobacter baumanii DNA up to 2.5 10^-5mol/L by UV-vis spectroscopic analysis; format: nucleic-acid assay; details: Acinetobacter baumannii
Outline: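 Neutral red competition with genomic DNA from drug-resistant A. baumanii, extracted by spin column after proteinase K lysis. UV-vis absorbance near 460 nm was followed as compound concentration increased in the neutral red–DNA system.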

Escherichia coli [28] = assay: Synergistic antibacterial activity against drug-resistant Escherichia coli assessed as FIC index in presence of norfloxacin by two fold dilution checkerboard method; format: functional
Staphylococcus aureus [29] = assay: Potentiation of norfloxacin-mediated antibacterial activity against methicillin-resistant Staphylococcus aureus N315 assessed as norfloxacin MIC after 18 to 24 hrs by two fold dilution checkerboard method (reference value: 0.03 umol/ml); format: functional
Pseudomonas aeruginosa [30] = assay: Antibacterial activity against drug-resistant Pseudomonas aeruginosa after 18 to 24 hrs in presence of norfloxacin by two fold dilution checkerboard method; format: functional
Staphylococcus aureus [31] = assay: Synergistic antibacterial activity against methicillin-resistant Staphylococcus aureus N315 assessed as FIC index in presence of norfloxacin by two fold dilution checkerboard method; format: functional
Pseudomonas aeruginosa [32] = assay: Synergistic antibacterial activity against drug-resistant Pseudomonas aeruginosa assessed as FIC index in presence of norfloxacin by two fold dilution checkerboard method; format: functional
DNA [33] = assay: Binding affinity to drug-resistant Acinetobacter baumanii DNA by UV-vis spectroscopic analysis; format: nucleic-acid assay; details: Acinetobacter baumannii
Outline: (§1)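 Genomic DNA was isolated from drug-resistant A. baumanii by spin-column extraction after proteinase K lysis at 70 °C. DNA concentration was taken from A260 using ε260 = 6600 L·mol−1·cm−1, expressed as phosphate molarity, and purity was checked by A260/A280 and gel. UV-vis spectra were recorded at a fixed DNA concentration of 8.12×10^-4 mol/L with increasing compound.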

Aspergillus flavus [34] = assay: Potency index, ratio of fluconazole MIC to compound MIC for antibacterial activity against Aspergillus flavus ATCC 204304; format: functional
DNA [35] = assay: Binding affinity to drug-resistant Acinetobacter baumanii DNA assessed as hyperchromic effect up to 2.5 10^-5mol/L by UV-vis spectroscopic analysis; format: nucleic-acid assay; details: Acinetobacter baumannii; outline: as §1

Compound: COc1cc(/C=N/Nc2nccs2)c2c(c1OCc1ccc(Cl)cc1Cl)CN1CCc3cc4c(cc3C1C2)OCO4 (stereo not drawn)
- MIC (Pseudomonas aeruginosa [1]): 210 µM (≈ 128 µg/mL)
- MIC (Saccharomyces cerevisiae): 840 µM (≈ 512 µg/mL)
- Activity (Acinetobacter baumannii [2]): Active
- solubility at 3 h [3]: 1900 µg/mL (≈ 3120 µM)
- MIC (Pichia norvegensis): 420 µM (≈ 256 µg/mL)
- MIC (Staphylococcus aureus [4]): 110 µM (≈ 67 µg/mL)
- Activity (Acinetobacter baumannii [5]): Active
- MIC (Micrococcus luteus): 110 µM (≈ 67 µg/mL)
- MIC (Bacillus subtilis): 210 µM (≈ 128 µg/mL)
- MIC (Candida parapsilosis): 7 µM (≈ 4.27 µg/mL)
- Activity (Acinetobacter baumannii [6]): >3 deltalog10CFU/ml
- MIC (Cyberlindnera jadinii): 210 µM (≈ 128 µg/mL)
- MIC (Aspergillus flavus [7]): 420 µM (≈ 256 µg/mL)
- MIC (Candida albicans): 420 µM (≈ 256 µg/mL)
- viability at 48 h [8]: > 80.5%
- MIC (Escherichia coli [9]): 840 µM (≈ 512 µg/mL)

Compound: CCCCCCOc1c(OC)cc(/C=N/Nc2nccs2)c2c1CN1CCc3cc4c(cc3C1C2)OCO4 (stereo not drawn)
- Ratio (Staphylococcus aureus [10]): 4
- MIC (Klebsiella pneumoniae [11]): 100 µM
- MIC (Pseudomonas aeruginosa [1]): 60 µM (≈ 32.1 µg/mL)
- MIC (Enterococcus faecalis [12]): 15 µM
- MIC (Escherichia coli [13]): 100 µM
- fractional inhibitory concentration index (FICI) (Klebsiella pneumoniae [14]): 0.38
- MIC (Saccharomyces cerevisiae): 60 µM (≈ 32.1 µg/mL)
- fractional inhibitory concentration index (FICI) (Enterococcus faecalis [15]): 0.56
- Activity (Acinetobacter baumannii [2]): Active
- MIC (Escherichia coli [16]): 30 µM
- MIC (Staphylococcus aureus [17]): 7 µM
- solubility at 3 h [3]: 1420 µg/mL (≈ 2660 µM)
- MIC (Acinetobacter baumannii [18]): 0.5 µM
- fractional inhibitory concentration index (FICI) (Acinetobacter baumannii [19]): 0.31
- MIC (Pichia norvegensis): 30 µM (≈ 16 µg/mL)
- MIC (Pseudomonas aeruginosa [20]): 50 µM
- MIC (Staphylococcus aureus [4]): 30 µM (≈ 16 µg/mL)
- Activity (DNA [21]): Active
- MIC (Acinetobacter baumannii [22]): 50 µM
- Activity (Acinetobacter baumannii [5]): Active
- MIC (Micrococcus luteus): 60 µM (≈ 32.1 µg/mL)
- MIC (Bacillus subtilis): 120 µM (≈ 64.2 µg/mL)
- MIC (Candida parapsilosis): 4 µM (≈ 2.14 µg/mL)
- Activity (Acinetobacter baumannii [6]): >3 deltalog10CFU/ml
- fold change (FC) (Staphylococcus aureus [23]): 4
- MIC (Enterococcus faecalis [24]): 50 µM
- MIC (Cyberlindnera jadinii): 120 µM (≈ 64.2 µg/mL)
- MIC (Aspergillus flavus [7]): 60 µM (≈ 32.1 µg/mL)
- MIC (Staphylococcus aureus [25]): 7 to 30 µM (≈ 3.74 to 16 µg/mL)
- MIC (Candida albicans): 30 µM (≈ 16 µg/mL)
- MIC (Klebsiella pneumoniae [26]): 30 µM
- inhibition (DNA [27]): Active
- fractional inhibitory concentration index (FICI) (Escherichia coli [28]): 0.31
- MIC (Staphylococcus aureus [29]): 6 µM
- MIC (Pseudomonas aeruginosa [30]): 25 µM
- viability at 48 h [8]: > 70.7%
- MIC (Escherichia coli [9]): 60 µM (≈ 32.1 µg/mL)
- fractional inhibitory concentration index (FICI) (Staphylococcus aureus [31]): 0.5
- fractional inhibitory concentration index (FICI) (Pseudomonas aeruginosa [32]): 0.45
- K (DNA [33]): 2.54 ×10³ L/mol
- Ratio (Aspergillus flavus [34]): 14
- Activity (DNA [35]): Active
